High-throughput results (PubChem)
Pf Dd2 growth = blocks growth of Plasmodium falciparum Dd2 parasites; P. falciparum Dd2 growth, SYBR Green, 72 h; active compounds read low; activity change, % at 10 µM; 94,000 tested, 2.3% active; in the data active means activity change below about -80%; inconclusive means no clear call, values can overlap the other calls
IDH1 R132H inh = IDH1 R132H (human) inhibition | O75874 | IDH1 R132H reductase, diaphorase/resazurin fluorescence, 60 min | inhibition, % at 10 µM | 70,000 tested, 0.18% active | AID 624101; in the data active means inhibition above about 34%; inconclusive means no clear call, values can overlap the other calls; inactive means below about 11%
KDM4C inh = KDM4C (human) demethylase inhibition; GST-KDM4C 2-372, H3K9me3 peptide, LANCE TR-FRET; inhibition, % at 12.5 µM; 96,000 tested, 0.15% active; AID 720574;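 active means mean replicate inhibition above about 25%, with at least 55% of replicates also reaching it, limit read from the data, passing the limit was not always enough; inconclusive means only one of those two conditions met; inactive means neither condition met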
Target sequence (Q9H3R0 2-372 limits assumed): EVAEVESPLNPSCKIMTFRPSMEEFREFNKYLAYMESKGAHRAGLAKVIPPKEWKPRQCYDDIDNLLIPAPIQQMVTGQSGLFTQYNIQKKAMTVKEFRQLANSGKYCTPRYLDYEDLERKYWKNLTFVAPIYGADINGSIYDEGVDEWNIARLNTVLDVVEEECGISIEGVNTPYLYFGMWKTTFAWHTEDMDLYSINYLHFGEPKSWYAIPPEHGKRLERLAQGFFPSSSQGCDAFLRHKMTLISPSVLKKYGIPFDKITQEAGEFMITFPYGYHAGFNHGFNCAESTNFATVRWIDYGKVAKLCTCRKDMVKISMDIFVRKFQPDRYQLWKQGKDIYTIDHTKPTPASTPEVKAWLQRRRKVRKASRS
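reagent = H3K9me3 peptide substrate, Fe(II), 2-oxoglutarate | system = GST-tagged GASC-1 (JMJD2C) catalytic fragment, aa 2-372 | amount = enzyme final amount 10 nM | read-out = Fall in 671/618 emission ratio as inhibition | medium = HEPES buffer, pH 7.5, plus ascorbate | schedule = 30 min reaction, 60 min detection, RT | measured by = LANCE TR-FRET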
T cruzi growth-1 = inhibitors of T. cruzi proliferation; inhibition, % at 8.34 µM; T. cruzi beta-gal in NIH3T3, GalScreen luminescence, 90 h; AID 624255; 77,000 tested, 5.9% active;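 active means mean inhibition above about 93%, with at least 55% of replicates each passing it, limit read from the data, passing the limit was not always enough; inconclusive means only one of those two conditions holds; inactive means neither condition holds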
T cruzi growth-2 = Trypanosoma cruzi proliferation inhibition | shares compounds with T cruzi growth-1 | T. cruzi beta-gal in NIH3T3, GalScreen luminescence, 90 h | inhibition, % at 8.35 µM | 5,600 tested, 72% active | AID 651739;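 active means mean replicate inhibition above about 95% and at least 55% of replicates individually reaching it, limit read from the data; inconclusive means only one of the two criteria is met; inactive means neither criterion is met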
T cruzi growth-3 = blocks T. cruzi growth in NIH3T3 host cells; shares compounds with T cruzi growth-1; T. cruzi beta-gal in NIH3T3, GalScreen luminescence, 90 h; inhibition, % at 2.09 µM; 5,600 tested, 21% active; AID 651740;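 active means mean inhibition above about 95%, with at least 55% of replicates also reaching it, limit read from the data; inconclusive means meets just one of the two conditions; inactive means meets neither condition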
NIH3T3 tox = cytotoxicity in mouse NIH/3T3 fibroblasts; shares compounds with T cruzi growth-1; NIH/3T3 viability, CellTiter-Glo ATP luminescence, 90 h; cytotoxicity (signal decrease), % at 8.35 µM; 5,600 tested, 14% active; AID 651742;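 active means mean signal decrease across replicates above about 35% based on untreated-well scatter, with enough replicates individually passing, limit read from the data; inconclusive means no rule stated though some were filed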
3T3 cytotox 2 = NIH/3T3 (mouse) viability loss. shares compounds with T cruzi growth-1. NIH/3T3 viability, CellTiter-Glo ATP luminescence, 90 h. inhibition, % at 24.9 µM. 5,600 tested, 56% active. AID 651744;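 active means mean loss of cell viability signal at or above a set limit, and enough replicates individually reaching it; inconclusive means meets only the mean limit or only the replicate share; inactive means meets neither condition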
Each line names hits and unclear results; the compound was inactive in the other large screens (follow-up assays come after a bar, where shown). Rows were chosen to be rich in hits. Some 5.8% of all compounds tested hit in one or more screens of this group.

COc1cc(CNC2CCCC2)cc(I)c1OCC(N)=O	none (no result: Pf Dd2 growth, KDM4C inh, T cruzi growth-1)
CN(C)C(=O)c1cccc(-c2ccc3c(c2)[C@@H]2[C@@H](CCN2S(=O)(=O)c2ccccc2)[C@H](CO)N3)c1	T cruzi growth-1 112.3 (no result: IDH1 R132H inh) | T cruzi growth-2 97.4 | T cruzi growth-3 inactive | NIH3T3 tox inactive | 3T3 cytotox 2 inactive
O=C(c1cccc(F)c1)N1CCCCN2[C@H](C1)[C@@H](c1ccc(-c3cncnc3)cc1)[C@@H]2CO	none (no result: IDH1 R132H inh)
C[C@@H]1O[C@@H](O[C@H]2[C@@H](O)[C@@H](C)O[C@@H](O[C@H]3[C@H](O)[C@@H](O)[C@H](O[C@H]4CC[C@@]5(C)C(CC[C@]6(C)C5C=CC5=C7CC(C)(C)CC[C@]7(CO)CC[C@]56C)[C@]4(C)CO)O[C@@H]3CO)[C@@H]2O[C@@H]2O[C@H](CO)[C@@H](O)[C@H](O)[C@H]2O)[C@H](O)[C@H](O)[C@H]1O (stereo partly specified)	none (no result: Pf Dd2 growth, KDM4C inh, T cruzi growth-1)
O=C(NO)c1ccc(C(=O)N/N=C/c2ccc(Br)o2)cc1	none (no result: Pf Dd2 growth, KDM4C inh, T cruzi growth-1)
C/C=C/c1cnc2c(c1)C(=O)N([C@@H](C)CO)C[C@H](C)[C@@H](CN(C)Cc1ccccc1F)O2	none (no result: T cruzi growth-1)
C[C@@H]1CCCCO[C@H](CN(C)S(=O)(=O)c2ccc(Cl)cc2)[C@H](C)CN([C@H](C)CO)C(=O)c2cc(NC(=O)c3ccncc3)ccc2O1	T cruzi growth-1 101 (no result: IDH1 R132H inh) | T cruzi growth-2 100 | T cruzi growth-3 inactive | NIH3T3 tox 38 | 3T3 cytotox 2 inactive
Cc1ccc(S(=O)(=O)Nc2ccc3c(c2)C(=O)N([C@H](C)CO)C[C@@H](C)[C@H](CN(C)S(=O)(=O)c2c(C)noc2C)OCCCC[C@@H](C)O3)cc1	T cruzi growth-1 inconclusive | T cruzi growth-2 112.4 | T cruzi growth-3 inactive | NIH3T3 tox inactive | 3T3 cytotox 2 inactive
COc1ccc(NC(=O)N(C)C[C@@H]2Oc3ccc(NC(=O)CCC(F)(F)F)cc3C(=O)N([C@H](C)CO)C[C@H]2C)cc1	T cruzi growth-1 101.2 | T cruzi growth-2 inactive | T cruzi growth-3 inactive | NIH3T3 tox inactive | 3T3 cytotox 2 inactive
C[C@H]1CN([C@@H](C)CO)C(=O)Cc2cc(NC(=O)Nc3ccccc3)ccc2O[C@@H]1CN(C)Cc1ccc2c(c1)OCO2	none
CCc1cnc(N2[C@H](C#N)[C@H](c3ccc(-c4cccc(F)c4)cc3)[C@@H]2CO)s1	T cruzi growth-1 101.8 (no result: IDH1 R132H inh) | T cruzi growth-2 98.0 | T cruzi growth-3 107.8 | NIH3T3 tox inactive | 3T3 cytotox 2 inactive
COC(=O)c1cccc(NC(=O)C(C)Oc2ccc3c(C)cc(=O)oc3c2)c1 (stereo unspecified)	none (no result: Pf Dd2 growth, KDM4C inh, T cruzi growth-1)
COc1ccccc1C#Cc1ccc2c(c1)O[C@H](CN(C)Cc1ccccc1)[C@H](C)CN([C@@H](C)CO)S2(=O)=O	T cruzi growth-1 122.5 | T cruzi growth-2 104.7 | T cruzi growth-3 114.7 | NIH3T3 tox inactive | 3T3 cytotox 2 inactive
CNC(=O)C[C@@H]1CC[C@H]2[C@@H](COC[C@@H](O)CN2Cc2ccccc2F)O1	none (no result: IDH1 R132H inh, T cruzi growth-1)
O=C(NC1CCCCC1)c1c(NC(=O)c2cc(-c3cccnc3)nc3ccccc23)sc2c1CCC2	none (no result: Pf Dd2 growth, KDM4C inh, T cruzi growth-1)
COc1cc(C(F)(F)F)cc(C(F)(F)F)c1C(=O)N1CCC(C(=O)c2ccc(Cl)cc2)CC1	none (no result: Pf Dd2 growth, KDM4C inh, T cruzi growth-1)
C[C@@H]1CN([C@H](C)CO)C(=O)c2cc(NS(=O)(=O)c3ccc(Cl)cc3)ccc2O[C@@H]1CN(C)Cc1ccc(-c2ccccc2)cc1	T cruzi growth-1 inconclusive | T cruzi growth-2 98.3 | T cruzi growth-3 inactive | NIH3T3 tox 92.1 | 3T3 cytotox 2 104.6
COC(=O)c1cc(OC)c(OC)cc1NC(=O)C(C)Oc1ccc(C(C)(C)C)cc1 (stereo unspecified)	none (no result: Pf Dd2 growth, KDM4C inh, T cruzi growth-1)
COc1ccccc1-n1nnnc1SCC(=O)Nc1ccccc1F	none (no result: Pf Dd2 growth, KDM4C inh, T cruzi growth-1)
C[C@@H]1CCCCO[C@@H](CN(C)Cc2ccccc2)[C@@H](C)CN([C@H](C)CO)C(=O)c2cc(NC(=O)Nc3ccc(F)cc3)ccc2O1	T cruzi growth-1 101 (no result: IDH1 R132H inh) | T cruzi growth-2 107 | T cruzi growth-3 inactive | NIH3T3 tox inactive | 3T3 cytotox 2 inactive
CC1=C(C)CC(C(=O)Nc2cccc3ccccc23)C(C(=O)O)C1 (stereo unspecified)	none (no result: Pf Dd2 growth, KDM4C inh, T cruzi growth-1)
C[C@@H]1CN([C@H](C)CO)C(=O)Cc2cc(NS(=O)(=O)c3ccc(Cl)cc3)ccc2O[C@H]1CN(C)Cc1ccc2c(c1)OCO2	T cruzi growth-1 113 | T cruzi growth-2 108 | T cruzi growth-3 inactive | NIH3T3 tox inactive | 3T3 cytotox 2 inactive
CCc1nc(N2[C@@H](C#N)[C@H](c3ccccc3-c3ccccc3F)[C@@H]2CO)sc1C	none (no result: IDH1 R132H inh, T cruzi growth-1)
